# Source: article PMC10330157 (Clinical cancer research : an official journal of the …, 2023)
# Entries after “also recorded” stand apart in the source; their conditions may differ.
# Experiments:
# [1] = test system: patients with other hematologic malignancies (NHL, MM, myeloid malignancy, HCL, Castleman disease); assay: Phase 1 trial: antitumor response in patients without CLL/SLL; format: in vivo, human
# How it was run: (§1)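 Patients took the oral test compound once daily in 28-day cycles. Disease was assessed at baseline and then every 8 weeks from Cycle 3, using disease-specific scans, bone marrow biopsy/aspirate and hematologic and biochemical labs. MRD was checked in peripheral blood in patients reaching CR. ORR was reported with 95% CI, and missing data were not imputed.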
# [2] = Clinical plasma pharmacokinetics; format: in vivo, human
# How it was run: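 Oral test compound was given once daily at doses of 20 to 1,200 mg. Plasma levels were measured by LC-MS/MS (LLOQ 5 ng/mL). Cmax, AUC0-24h and accumulation ratio came from noncompartmental analysis.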
# [3] = test system: patients with relapsed or refractory CLL/SLL; assay: Phase 1 trial: antitumor response in patients with R/R CLL/SLL; format: in vivo, human
# How it was run: as §1
# [4] = Phase 1 first-in-human trial: safety and tolerability; format: in vivo
# How it was run: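 In an open-label, non-randomized dose escalation, the test compound was given orally once daily for 28-day cycles at 20–1,200 mg. Cohorts started as single patients, with intrapatient escalation allowed. The primary endpoints were DLT and MTD. Patients were hospitalized during ramp-up, with oral antihyperuricemic agents and hydration ≥ 72 h before the first dose plus IV hydration. AEs were counted once per patient. The safety population was all patients receiving ≥ 1 dose, analysed descriptively.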
# patients with CLL/SLL = assay: Absolute lymphocyte count; format: in vivo, human; settings: for Mean decrease in ALC: 23 patients with CLL/SLL
# How it was run: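 Adults with R/R CLL/SLL took the test compound orally once daily in 28-day cycles. ALC was tracked from ramp-up D1 to C1D1 and to C2D1. A subset with baseline mean ALC > 25 × 10³/μL was evaluated separately.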
# [5] = cited from earlier work
# [6] = Castleman disease, evaluable n = 1
# [7] = Myeloid malignancy (AML, MDS), evaluable n = 2
# [8] = Non-CLL/SLL overall, evaluable n = 28
# [9] = single oral administration, 50 mg, 1 subject
# [10] = single oral administration, 100 mg, 1 subject
# [11] = single oral administration, 200 mg, 2 subjects, Mean ± SD
# [12] = single oral administration, 400 mg, 8 subjects, Mean ± SD
# [13] = single oral administration, 600 mg, 7 subjects, Mean ± SD
# [14] = single oral administration, 800 mg, 7 subjects, Mean ± SD
# [15] = single oral administration, 1,000 mg, 6 subjects, Mean ± SD
# [16] = single oral administration, 1,200 mg, 6 subjects, Mean ± SD
smiles,measurement,setting,value
O=C(NS(=O)(=O)c1ccc(NC[C@H]2COCCO2)c([N+](=O)[O-])c1)c1ccc(N2CCN(CC3=C(c4ccc(Cl)cc4)CC4(CCC4)CC3)CC2)cc1Oc1cnc2[nH]ccc2c1 [lisaftoclax],"Clinical benefit, patients",[1]; 28 evaluable patients without CLL/SLL,50.0%
same,Best response MR,[1]; [6],0 (0) no. (%)
same,Best response PD,[1]; [6],0 (0) no. (%)
same,Best response PR,[1]; [6],0 (0) no. (%)
same,Best response SD,[1]; [6],1 (100.0) no. (%)
same,Clinical benefit rate,[1]; [6],1 (100.0) no. (%)
same,ORR,[1]; [6],0 (0) no. (%)
same,Best response MR,"[1]; HCL, evaluable n = 1",0 (0) no. (%)
same,Best response PD,"[1]; HCL, evaluable n = 1",0 (0) no. (%)
same,Best response PR,"[1]; HCL, evaluable n = 1",0 (0) no. (%)
same,Best response SD,"[1]; HCL, evaluable n = 1",1 (100.0) no. (%)
same,Clinical benefit rate,"[1]; HCL, evaluable n = 1",1 (100.0) no. (%)
same,ORR,"[1]; HCL, evaluable n = 1",0 (0) no. (%)
same,Best response PD,"[1]; MM, evaluable n = 11",7 (63.6) no. (%)
same,Best response SD,"[1]; MM, evaluable n = 11",2 (18.2) no. (%)
same,Clinical benefit rate,"[1]; MM, evaluable n = 11",4 (36.4) no. (%)
same,ORR,"[1]; MM, evaluable n = 11",1 (9.1) no. (%)
same,Best response MR,[1]; [7],0 (0) no. (%)
same,Best response PD,[1]; [7],2 (100.0) no. (%)
same,Best response PR,[1]; [7],0 (0) no. (%)
same,Best response SD,[1]; [7],0 (0) no. (%)
same,Clinical benefit rate,[1]; [7],0 (0) no. (%)
same,ORR,[1]; [7],0 (0) no. (%)
same,Best response PD,"[1]; NHL, evaluable n = 13",5 (38.5) no. (%)
same,Best response PR,"[1]; NHL, evaluable n = 13",0 (0) no. (%)
same,Best response SD,"[1]; NHL, evaluable n = 13",7 (53.8) no. (%)
same,Clinical benefit rate,"[1]; NHL, evaluable n = 13",8 (61.5) no. (%)
same,ORR,"[1]; NHL, evaluable n = 13",0 (0) no. (%)
same,Best response MR,[1]; [8],2 (7.1) no. (%)
same,Best response PD,[1]; [8],14 (50.0) no. (%)
same,Best response PR,[1]; [8],1 (3.6) no. (%)
same,Best response SD,[1]; [8],11 (39.3) no. (%)
same,Clinical benefit rate,[1]; [8],14 (50.0) no. (%)
same,ORR,[1]; [8],1 (3.6) no. (%)
same,Steady-state mean (CV%) AUC0-24h,[2]; 400 mg,"10,130 (40%) ng•h/mL"
same,Steady-state mean (CV%) Cmax,[2]; 400 mg,981 (43%) ng/mL
same,Accumulation ratio,[2]; multiple oral daily dosing,approximately 1
same,AUC0-24,[2]; [9],261 ng·h/mL
same,Cmax,[2]; [9],39.1 ng/mL
same,T1/2,[2]; [9],2.84 h
same,Tmax,[2]; [9],3 h
same,AUC0-24,[2]; [10],1800 ng·h/mL
same,Cmax,[2]; [10],229 ng/mL
same,T1/2,[2]; [10],3.85 h
same,Tmax,[2]; [10],6 h
same,AUC0-24,[2]; [11],2410 ± 370 ng·h/mL
same,Cmax,[2]; [11],294 ± 4 ng/mL
same,T1/2,[2]; [11],3.84 ± 0.16 h
same,Tmax,"[2]; single oral administration, 200 mg, 2 subjects, Median (range)",4 (4~4) h
same,AUC0-24,[2]; [12],6850 ± 2910 ng·h/mL
same,Cmax,[2]; [12],822 ± 334 ng/mL
same,T1/2,[2]; [12],4.43 ± 0.57 h
same,Tmax,"[2]; single oral administration, 400 mg, 8 subjects, Median (range)",6 (4~8) h
same,AUC0-24,[2]; [13],7810 ± 2840 ng·h/mL
same,Cmax,[2]; [13],761 ± 298 ng/mL
same,T1/2,[2]; [13],4.68 ± 1.03 h
same,Tmax,"[2]; single oral administration, 600 mg, 7 subjects, Median (range)",6 (4~8) h
same,AUC0-24,[2]; [14],7250 ± 2240 ng·h/mL
same,Cmax,[2]; [14],982 ± 384 ng/mL
same,T1/2,[2]; [14],4.34 ± 0.53 h
same,Tmax,"[2]; single oral administration, 800 mg, 7 subjects, Median (range)",4 (4~6) h
same,AUC0-24,[2]; [15],18300 ± 13100 ng·h/mL
same,Cmax,[2]; [15],1690 ± 1220 ng/mL
same,T1/2,[2]; [15],6.10 ± 1.52 h
same,Tmax,"[2]; single oral administration, 1,000 mg, 6 subjects, Median (range)",8 (6~8) h
same,AUC0-24,[2]; [16],12300 ± 4820 ng·h/mL
same,Cmax,[2]; [16],1200 ± 480 ng/mL
same,T1/2,[2]; [16],4.86 ± 1.01 h
same,Tmax,"[2]; single oral administration, 1,200 mg, 6 subjects, Median (range)",6 (3~8) h
same,ORR in patients with BTKi-intolerant disease,[3]; 4 out of 5 evaluable patients,80.0%
same,Best response MR,"[3]; CLL/SLL, evaluable n = 22",0 (0) no. (%)
same,Best response PD,"[3]; CLL/SLL, evaluable n = 22",0 (0) no. (%)
same,Best response PR,"[3]; CLL/SLL, evaluable n = 22",14 (63.6) no. (%)
same,Best response SD,"[3]; CLL/SLL, evaluable n = 22",8 (36.4) no. (%)
same,ORR,"[3]; CLL/SLL, evaluable n = 22",14 (63.6) no. (%)
same,PR (ORR) in patients with del(17p)/TP53 mutation,"[3]; CLL/SLL, 2/3",66.7%
same,PR in patients with IGHV unmutated,"[3]; CLL/SLL, 8/10",80.0%
same,Patients with ≥ 70% reductions in nodal and/or splenic size,"[3]; CLL/SLL, 9 of 21 patients",42.9%
same,Patients achieving PR among 4 patients who relapsed to prior BTKi,[3]; after 2 cycles of treatment,1 patient
same,Complete response (CR),[3]; all patients,No patient experienced a CR
same,Median time to response,[3]; patients with R/R CLL/SLL,"2 (range, 2-8) cycles"
same,"Grade 3 or 4 treatment-emergent increased lipase, patients",[4]; 23 patients with CLL/SLL,13.0%
same,"Grade 3 or 4 treatment-emergent neutropenia, patients",[4]; 23 patients with CLL/SLL,26.1%
same,"Treatment-related neutropenia, patients",[4]; 23 patients with CLL/SLL,26.1%
same,"Anemia, treatment-emergent adverse event","[4]; N = 52, Grade 3/4",5 (9.6) no. (%)
same,"Constipation, treatment-emergent adverse event","[4]; N = 52, Grade 3/4",1 (1.9) no. (%)
same,"Diarrhea, treatment-emergent adverse event","[4]; N = 52, Grade 3/4",1 (1.9) no. (%)
same,"Fatigue, treatment-emergent adverse event","[4]; N = 52, Grade 3/4",1 (1.9) no. (%)
same,"Headache, treatment-emergent adverse event","[4]; N = 52, Grade 3/4",2 (3.8) no. (%)
same,"Hypokalemia, treatment-emergent adverse event","[4]; N = 52, Grade 3/4",1 (1.9) no. (%)
same,"Nausea, treatment-emergent adverse event","[4]; N = 52, Grade 3/4",2 (3.8) no. (%)
same,"Neutropenia, treatment-emergent adverse event","[4]; N = 52, Grade 3/4",11 (21.2) no. (%)
same,"Peripheral edema, treatment-emergent adverse event","[4]; N = 52, Grade 3/4",2 (3.8) no. (%)
same,"Thrombocytopenia, treatment-emergent adverse event","[4]; N = 52, Grade 3/4",7 (13.5) no. (%)
same,"Anemia, treatment-emergent adverse event","[4]; N = 52, any grade",15 (28.8) no. (%)
same,"Arthralgia, treatment-emergent adverse event","[4]; N = 52, any grade",8 (15.4) no. (%)
same,"Constipation, treatment-emergent adverse event","[4]; N = 52, any grade",13 (25.0) no. (%)
same,"Diarrhea, treatment-emergent adverse event","[4]; N = 52, any grade",25 (48.1) no. (%)
same,"Fatigue, treatment-emergent adverse event","[4]; N = 52, any grade",18 (34.6) no. (%)
same,"Headache, treatment-emergent adverse event","[4]; N = 52, any grade",11 (21.2) no. (%)
same,"Hypokalemia, treatment-emergent adverse event","[4]; N = 52, any grade",9 (17.3) no. (%)
same,"Nausea, treatment-emergent adverse event","[4]; N = 52, any grade",16 (30.8) no. (%)
same,"Neutropenia, treatment-emergent adverse event","[4]; N = 52, any grade",14 (26.9) no. (%)
same,"Peripheral edema, treatment-emergent adverse event","[4]; N = 52, any grade",9 (17.3) no. (%)
same,"Thrombocytopenia, treatment-emergent adverse event","[4]; N = 52, any grade",15 (28.8) no. (%)
same,"Vomiting, treatment-emergent adverse event","[4]; N = 52, any grade",12 (23.1) no. (%)
same,"Tumor lysis syndrome (TLS), clinical or laboratory","[4]; daily dose ramp-up, doses up to 1,200 mg",no evidence of tumor lysis syndrome; also recorded: no evidence of clinical or laboratory TLS; also recorded: no patient with CLL/SLL in this study has experienced TLS; also recorded: no clinical or laboratory evidence of TLS
same,Dose-limiting toxicity (DLT),"[4]; doses of up to 1,200 mg",not reached; also recorded: no dose-limiting toxicities
same,Changes in platelet counts,[4]; in contrast to navitoclax,did not elicit clinically significant changes in platelet counts
same,"Neutropenic sequelae, such as fever and infection",[4]; in vivo,not observed
same,Maximum tolerated dose (MTD),"[4]; oral once daily, 20 mg to 1,200 mg, 52 patients",not reached
same,Median time to 50% ALC reduction,patients with CLL/SLL; 5 patients with higher risk of TLS,"3 (range, 2-4) days"
same,Mean decrease in ALC,patients with CLL/SLL; from ramp-up D1 to C1D1,69.4%
same,Mean decrease in ALC,patients with CLL/SLL; from ramp-up Day 1 to C2D1 (completion of first cycle),92.8%
CC1(C)CCC(CN2CCN(c3ccc(C(=O)NS(=O)(=O)c4ccc(NCC5CCOCC5)c([N+](=O)[O-])c4)c(Oc4cnc5[nH]ccc5c4)c3)CC2)=C(c2ccc(Cl)cc2)C1 [venetoclax],Patients with grade 3/4 neutropenia who may require G-CSF support or dose reductions,[5],~ 75%
same,Recipients experiencing infection,[5],72%
same,"Grade ≥ 2 diarrhea, recipients",[5]; real-world-evidence studies,up to 18%
same,"Grade ≥ 3 neutropenia, recipients",[5]; real-world-evidence studies,up to 47%
same,"Grade ≥ 3 neutropenic fever, recipients",[5]; real-world-evidence studies,up to 13%
same,"Grade ≥ 3 thrombocytopenia, recipients",[5]; real-world-evidence studies,up to 36%
same,"TLS, recipients",[5]; real-world-evidence studies,up to 13.4%
